Laboratory results published in paper PMC12594201 (Proteins, 2025).

Assays:
β‐clamp [1] = target: T1, β‐clamp (Escherichia coli, UniProt P0A988); conditions: literature values; ref [34], [35]; cited from earlier work
β‐clamp [2] = target: T1, β‐clamp; experiment: Calculated fraction of β‐clamp bound / saturation level; type: binding, E. coli; conditions: NMR titration, 200 μM β‐clamp with up to 800 μM peptide
Summary of the method: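 Fraction of β-clamp bound computed from the quadratic single-site equation using total protein concentration, total ligand concentration and K_D. […]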

T1 sequence (P0A988 whole entry): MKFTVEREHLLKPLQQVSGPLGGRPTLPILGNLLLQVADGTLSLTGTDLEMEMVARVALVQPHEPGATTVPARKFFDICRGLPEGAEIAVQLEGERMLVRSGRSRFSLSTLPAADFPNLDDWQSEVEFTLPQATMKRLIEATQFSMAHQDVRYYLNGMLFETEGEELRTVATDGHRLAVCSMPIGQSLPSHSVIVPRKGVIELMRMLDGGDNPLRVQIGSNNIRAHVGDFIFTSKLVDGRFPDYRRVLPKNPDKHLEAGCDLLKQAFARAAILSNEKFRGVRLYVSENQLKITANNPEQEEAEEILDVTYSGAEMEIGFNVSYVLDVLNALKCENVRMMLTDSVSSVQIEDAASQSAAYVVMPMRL

Question: What does the source list for NH3 ^+‐GWLDPQMERQLVLGL‐COO^— [pol IV*]?
Answer: Kd (β‐clamp [1]): 2 to 8 µM; saturation level of β‐clamp (β‐clamp [2]): > 98%
